Laboratory results: ChEMBL document CHEMBL1134286, “Novel erythromycin derivatives with aryl groups tethered to the C-6 position are potent protein synthesis inhibitors and active against multidrug-resistant respiratory pathogens” (J Med Chem, 2001)
Converted amounts (≈) assume the structure as drawn.

What was measured:
Assay type in all cases: functional
Streptococcus pneumoniae [1] = test: Minimum inhibitory concentration against Streptococcus pneumoniae 5649 efflux
How it was run: (§1)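 MICs were determined by agar dilution following National Committee for Clinical Laboratory Standards recommendations. Values are in µg/mL.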

Staphylococcus aureus [2] = test: Minimum inhibitory concentration against Staphylococcus aureus A 5177 MLSB-i; how it was run: as §1
[3] = Minimum inhibitory concentration against Streptococcus pyogenes 930MLSB; how it was run: as §1
Streptococcus pneumoniae [4] = test: Minimum inhibitory concentration against Streptococcus pneumoniae ATCC 6303 Ery-S; how it was run: as §1
Staphylococcus aureus [5] = test: Minimum inhibitory concentration against Staphylococcus aureus A 5278 MLSB-c; how it was run: as §1
[6] = Minimum inhibitory concentration against Streptococcus pyogenes PIU2548 efflux; how it was run: as §1
[7] = Minimum inhibitory concentration against Streptococcus pyogenes EES 61 Ery-S; how it was run: as §1
[8] = Minimum inhibitory concentration against Streptococcus pneumoniae 5737 MLSB; how it was run: as §1
[9] = Minimum inhibitory concentration against Haemophilus influenzae DILL Amp-R; how it was run: as §1
Staphylococcus aureus [10] = test: Minimum inhibitory concentration against Staphylococcus aureus ATCC 6538PEry-S; conditions: ATCC 6538P; how it was run: as §1

MIC (Streptococcus pneumoniae [1]) | MIC (Staphylococcus aureus [2]) | MIC [3] | MIC (Streptococcus pneumoniae [4]) | MIC (Staphylococcus aureus [5]) | MIC [6] | MIC [7] | MIC [8] | MIC [9] | MIC (Staphylococcus aureus [10]) | Structure (SMILES)
1 µg/mL (≈ 1.45 µM) | 6.2 µg/mL (≈ 8.96 µM) | 64 µg/mL (≈ 92.5 µM) | 1 µg/mL (≈ 1.45 µM) | > 100 µg/mL | 4 µg/mL (≈ 5.78 µM) | 0.5 µg/mL (≈ 0.723 µM) | 32 µg/mL (≈ 46.2 µM) | > 64 µg/mL | 6.2 µg/mL (≈ 8.96 µM) | CC[C@H]1OC(=O)[C@H](C)C(=O)[C@H](C)[C@@H](O[C@@H]2O[C@H](C)C[C@H](N(C)C)[C@H]2O)[C@](C)(OCCCc2ccccc2)C[C@@H](C)C(=O)[C@H](C)[C@@H](O)[C@]1(C)O
– | 25 µg/mL (≈ 40.5 µM) | > 100 µg/mL | – | > 100 µg/mL | 12.5 µg/mL (≈ 20.3 µM) | 6.2 µg/mL (≈ 10.1 µM) | – | – | 25 µg/mL (≈ 40.5 µM) | CC[C@H]1OC(=O)[C@H](C)C(=O)[C@H](C)[C@@H](O[C@@H]2O[C@H](C)C[C@H](N(C)C)[C@H]2O)[C@](C)(OCCN)C[C@@H](C)C(=O)[C@H](C)[C@@H](O)[C@]1(C)O
0.5 µg/mL (≈ 0.753 µM) | 1.56 µg/mL (≈ 2.35 µM) | > 128 µg/mL | 0.25 µg/mL (≈ 0.377 µM) | > 100 µg/mL | 4 µg/mL (≈ 6.03 µM) | 0.25 µg/mL (≈ 0.377 µM) | > 128 µg/mL | 32 µg/mL (≈ 48.2 µM) | 1.56 µg/mL (≈ 2.35 µM) | C=CCO[C@]1(C)C[C@@H](C)C2=NCCN3C(=O)O[C@](C)([C@@H](CC)OC(=O)[C@H](C)C(=O)[C@H](C)[C@H]1O[C@@H]1O[C@H](C)C[C@H](N(C)C)[C@H]1O)[C@H]3[C@H]2C
8 µg/mL (≈ 13 µM) | 50 µg/mL (≈ 81.5 µM) | > 128 µg/mL | 4 µg/mL (≈ 6.52 µM) | > 100 µg/mL | 32 µg/mL (≈ 52.1 µM) | – | > 128 µg/mL | > 128 µg/mL | 12.5 µg/mL (≈ 20.4 µM) | C=CCO[C@]1(C)C[C@@H](C)C(=O)[C@H](C)[C@@H](O)[C@](C)(O)[C@@H](CC)OC(=O)[C@H](C)C(=O)[C@H](C)[C@H]1O[C@@H]1O[C@H](C)C[C@H](N(C)C)[C@H]1O
4 µg/mL (≈ 5.55 µM) | 6.2 µg/mL (≈ 8.6 µM) | > 128 µg/mL | 2 µg/mL (≈ 2.77 µM) | > 100 µg/mL | 8 µg/mL (≈ 11.1 µM) | 2 µg/mL (≈ 2.77 µM) | > 128 µg/mL | 64 µg/mL (≈ 88.8 µM) | 6.2 µg/mL (≈ 8.6 µM) | CC[C@H]1OC(=O)[C@H](C)C(=O)[C@H](C)[C@@H](O[C@@H]2O[C@H](C)C[C@H](N(C)C)[C@H]2O)[C@](C)(OCCNCCc2ccccc2)C[C@@H](C)C(=O)[C@H](C)[C@@H](O)[C@]1(C)O
0.5 µg/mL (≈ 0.653 µM) | 0.1 µg/mL (≈ 0.131 µM) | > 32 µg/mL | 0.03 µg/mL (≈ 0.0392 µM) | > 100 µg/mL | 0.5 µg/mL (≈ 0.653 µM) | 0.03 µg/mL (≈ 0.0392 µM) | > 32 µg/mL | 8 µg/mL (≈ 10.4 µM) | 0.2 µg/mL (≈ 0.261 µM) | CC[C@H]1OC(=O)[C@H](C)C(=O)[C@H](C)[C@@H](O[C@@H]2O[C@H](C)C[C@H](N(C)C)[C@H]2O)[C@](C)(OC/C=C/c2cccc3cccnc23)C[C@@H](C)C(=O)[C@H](C)[C@H]2NC(=O)O[C@@]21C
0.25 µg/mL (≈ 0.321 µM) | 0.1 µg/mL (≈ 0.128 µM) | 4 µg/mL (≈ 5.13 µM) | 0.03 µg/mL (≈ 0.0385 µM) | > 100 µg/mL | 0.25 µg/mL (≈ 0.321 µM) | 0.015 µg/mL (≈ 0.0192 µM) | 1 µg/mL (≈ 1.28 µM) | 4 µg/mL (≈ 5.13 µM) | 0.1 µg/mL (≈ 0.128 µM) | CC[C@H]1OC(=O)[C@H](C)C(=O)[C@H](C)[C@@H](O[C@@H]2O[C@H](C)C[C@H](N(C)C)[C@H]2O)[C@](C)(OC/C=C/c2cnc3ccccc3c2)C[C@@H](C)C(=O)[C@H](C)[C@H]2N(C)C(=O)O[C@]12C
0.5 µg/mL (≈ 0.641 µM) | 0.05 µg/mL (≈ 0.0641 µM) | 4 µg/mL (≈ 5.13 µM) | 0.03 µg/mL (≈ 0.0385 µM) | > 100 µg/mL | 0.25 µg/mL (≈ 0.321 µM) | 0.03 µg/mL (≈ 0.0385 µM) | 32 µg/mL (≈ 41 µM) | – | 0.05 µg/mL (≈ 0.0641 µM) | CC[C@H]1OC(=O)[C@H](C)C(=O)[C@H](C)[C@@H](O[C@@H]2O[C@H](C)C[C@H](N(C)C)[C@H]2O)[C@](C)(OCC2CC2c2cnc3ccccc3c2)C[C@@H](C)C(=O)[C@H](C)[C@H]2NC(=O)O[C@@]21C (some centres undefined)
1 µg/mL (≈ 1.31 µM) | 0.1 µg/mL (≈ 0.131 µM) | 16 µg/mL (≈ 20.9 µM) | 0.015 µg/mL (≈ 0.0196 µM) | > 100 µg/mL | 1 µg/mL (≈ 1.31 µM) | 0.015 µg/mL (≈ 0.0196 µM) | > 128 µg/mL | 16 µg/mL (≈ 20.9 µM) | 0.1 µg/mL (≈ 0.131 µM) | CC[C@H]1OC(=O)[C@H](C)C(=O)[C@H](C)[C@@H](O[C@@H]2O[C@H](C)C[C@H](N(C)C)[C@H]2O)[C@](C)(OC/C=C/c2ccc3ccccc3c2)C[C@@H](C)C(=O)[C@H](C)[C@H]2NC(=O)O[C@@]21C
4 µg/mL (≈ 4.71 µM) | 6.2 µg/mL (≈ 7.29 µM) | 32 µg/mL (≈ 37.6 µM) | 0.06 µg/mL (≈ 0.0706 µM) | > 100 µg/mL | 16 µg/mL (≈ 18.8 µM) | 0.03 µg/mL (≈ 0.0353 µM) | 32 µg/mL (≈ 37.6 µM) | 4 µg/mL (≈ 4.71 µM) | 0.39 µg/mL (≈ 0.459 µM) | CC[C@H]1OC(=O)[C@H](C)[C@@H](O[C@H]2C[C@@](C)(OC)[C@@H](O)[C@H](C)O2)[C@H](C)[C@@H](O[C@@H]2O[C@H](C)C[C@H](N(C)C)[C@H]2O)[C@](C)(OC/C=C/c2ccccc2)C[C@@H](C)C(=O)[C@H](C)[C@@H](O)[C@]1(C)O
4 µg/mL (≈ 5.66 µM) | 1.56 µg/mL (≈ 2.21 µM) | > 64 µg/mL | 0.25 µg/mL (≈ 0.354 µM) | > 100 µg/mL | 4 µg/mL (≈ 5.66 µM) | 0.5 µg/mL (≈ 0.707 µM) | > 64 µg/mL | 16 µg/mL (≈ 22.6 µM) | 3.1 µg/mL (≈ 4.39 µM) | CC[C@H]1OC(=O)[C@H](C)C(=O)[C@H](C)[C@@H](O[C@@H]2O[C@H](C)C[C@H](N(C)C)[C@H]2O)[C@](C)(OCCNCc2ccccc2)C[C@@H](C)C(=O)[C@H](C)[C@@H](O)[C@]1(C)O
0.5 µg/mL (≈ 0.653 µM) | 0.05 µg/mL (≈ 0.0653 µM) | > 128 µg/mL | 0.03 µg/mL (≈ 0.0392 µM) | > 100 µg/mL | 1 µg/mL (≈ 1.31 µM) | 0.03 µg/mL (≈ 0.0392 µM) | 4 µg/mL (≈ 5.22 µM) | 4 µg/mL (≈ 5.22 µM) | 0.05 µg/mL (≈ 0.0653 µM) | CC[C@H]1OC(=O)[C@H](C)C(=O)[C@H](C)[C@@H](O[C@@H]2O[C@H](C)C[C@H](N(C)C)[C@H]2O)[C@](C)(OC/C=C/c2ccc3cccnc3c2)C[C@@H](C)C(=O)[C@H](C)[C@H]2NC(=O)O[C@@]21C
0.5 µg/mL (≈ 0.698 µM) | 0.1 µg/mL (≈ 0.14 µM) | > 128 µg/mL | 0.03 µg/mL (≈ 0.0419 µM) | > 100 µg/mL | 0.5 µg/mL (≈ 0.698 µM) | 0.03 µg/mL (≈ 0.0419 µM) | > 128 µg/mL | 8 µg/mL (≈ 11.2 µM) | 0.1 µg/mL (≈ 0.14 µM) | CC[C@H]1OC(=O)[C@H](C)C(=O)[C@H](C)[C@@H](O[C@@H]2O[C@H](C)C[C@H](N(C)C)[C@H]2O)[C@](C)(OC/C=C/c2cccnc2)C[C@@H](C)C(=O)[C@H](C)[C@H]2NC(=O)O[C@@]21C
2 µg/mL (≈ 2.82 µM) | 6.2 µg/mL (≈ 8.73 µM) | > 128 µg/mL | 1 µg/mL (≈ 1.41 µM) | > 100 µg/mL | 4 µg/mL (≈ 5.63 µM) | 0.5 µg/mL (≈ 0.704 µM) | > 128 µg/mL | 64 µg/mL (≈ 90.2 µM) | 6.2 µg/mL (≈ 8.73 µM) | C=CCO[C@]1(C)C[C@@H](C)C(=O)[C@H](C)[C@H]2N(CCN(C)C)C(=O)O[C@]2(C)[C@@H](CC)OC(=O)[C@H](C)C(=O)[C@H](C)[C@H]1O[C@@H]1O[C@H](C)C[C@H](N(C)C)[C@H]1O
2 µg/mL (≈ 2.47 µM) | 0.39 µg/mL (≈ 0.481 µM) | > 100 µg/mL | 0.03 µg/mL (≈ 0.037 µM) | > 100 µg/mL | 2 µg/mL (≈ 2.47 µM) | 0.03 µg/mL (≈ 0.037 µM) | 2 µg/mL (≈ 2.47 µM) | 4 µg/mL (≈ 4.93 µM) | 0.2 µg/mL (≈ 0.247 µM) | CC[C@H]1OC(=O)[C@H](C)C(=O)[C@H](C)[C@@H](O[C@@H]2O[C@H](C)C[C@H](N(C)C)[C@H]2O)[C@](C)(OCCNCCCc2cnc3ccccc3c2)C[C@@H](C)C(=O)[C@H](C)[C@H]2NC(=O)O[C@@]21C
